Experimental data from different studies.
Compare with care: the assays were run in different laboratories.
Effect on: microbial growth

`O=[N+]([O-])c1ccc(-c2nc(-c3ccc(Oc4ccccc4)cc3)no2)cc1` gave an MIC of 8 µg/mL (Clostridioides difficile; broth dilution; 48 h).
The MIC of `C/C=C/C/C=C/CCC(=O)[C@H]1O[C@H]1C(N)=O` is reported as 10 to 12 µM (Saccharomyces cerevisiae).
The MIC of `Cc1ccc(C)n1-c1ccc(C(=O)NNC=O)cc1` is reported as 250 µg/mL (Saccharomyces cerevisiae; broth dilution; ATCC9763).
The MIC of `CC1(C)S[C@@H]2[C@H](NC(=O)[C@H](N)c3ccccc3)C(=O)N2[C@H]1C(=O)O` is reported as 4 µg/mL (Shigella sonnei; broth dilution; ATCC25931).
`Cc1cc(C)n(C(=O)c2ccc(-n3c(C)ccc3C)cc2)n1` has an MIC of over 500 µg/mL (Saccharomyces cerevisiae; broth dilution; ATCC9763).
With `Cl.Oc1ccc(-c2nc(-c3ccc(Oc4ccc5c(c4)CNCC5)cc3)no2)cc1` the MIC was 4 µg/mL (Clostridioides difficile; broth dilution; 48 h).
The MIC of `O=[N+]([O-])c1cc(-c2nc(-c3ccc(Oc4ccc(C(F)(F)F)cc4)cc3)no2)cnc1O` is reported as 2 to 4 µg/mL (Clostridioides difficile; broth dilution; ATCC43255; 48 h).
`Cc1ncc([N+](=O)[O-])n1CCO` has an MIC of over 0.5 µg/mL (Clostridioides difficile; broth dilution; R20291).
For `OC(Cn1cncn1)(Cn1cncn1)c1ccc(F)cc1F`, the MIC was 4 µg/mL (Saccharomyces cerevisiae).
For `Cc1ccc(C)n1-c1ccc(-c2nnc(-c3ccc(N(C)C)cc3)[nH]2)cc1`, the MIC was 62.5 µg/mL (Saccharomyces cerevisiae; broth dilution; ATCC9763).
`Oc1ccc(-c2nc(-c3ccc(Oc4ccccc4)cc3)no2)cc1` gave an MIC of 6 µg/mL (Clostridioides difficile; broth dilution; 48 h).
The MIC of `CC(C)(C)C(=O)C(Oc1ccc(Cl)cc1)n1ccnc1` (centres unmarked) is reported as 20 to 25 µM (Saccharomyces cerevisiae).
For `Cc1ccc(C)n1-c1ccc(-c2nnco2)cc1`, the MIC was 125 µg/mL (Saccharomyces cerevisiae; broth dilution; ATCC9763).
With `CC(CN)c1ccc(Oc2ccc(-c3noc(-c4ccc(O)cc4)n3)cc2)cc1.Cl` (racemic) the MIC was 16 µg/mL (Clostridioides difficile; broth dilution; 48 h).
The MIC of `Cc1ccc(C)n1-c1ccc(-c2nnc(-c3ccccc3Cl)[nH]2)cc1` is reported as 8 µg/mL (Saccharomyces cerevisiae; broth dilution; ATCC9763).
`Oc1c(F)cc(-c2nc(-c3ccc(Oc4ccc(C(F)(F)F)cc4)cc3)no2)cc1F` gave an MIC of 2 to 4 µg/mL (Clostridioides difficile; broth dilution; ATCC43255; 48 h).
`CNc1ccc(-c2nc(-c3ccc(Oc4ccccc4)cc3)no2)cc1` gave an MIC of 8 µg/mL (Clostridioides difficile; broth dilution; 48 h).
